“And” between values parts separate entries of the source, which are not always exact repeats. Equal entries are not always repeated.
Columns and labels:
[1] = Pharmacokinetics in serum after i.p. injection; assay type: in vivo, mouse; conditions: for mean maximum serum concentration: mice
How it was run: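 Eight-week-old male BALB/c mice received a single i.p. dose of 30, 50 or 100 mg/kg in 70% DMSO, with another group given 100 mg/kg in 100% DMSO (n = 3 per group). Blood was drawn at 30 min, 1, 3, 6 and 24 h. […] was quantified by a validated LC-MS protocol.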

[2] = target: T1, Id1 (Mus musculus, UniProt P20067); test: Circular dichroism; assay type: binding; conditions: AGX51 0–50 μM; AGXA 0–110 μM in DMSO
T1 sequence (P20067 1-148 isoform P20067-2): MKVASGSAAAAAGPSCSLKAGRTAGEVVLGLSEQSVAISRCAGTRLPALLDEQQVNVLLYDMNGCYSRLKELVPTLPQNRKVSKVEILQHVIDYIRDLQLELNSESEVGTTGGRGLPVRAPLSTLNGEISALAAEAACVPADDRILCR

[3] = Concentration of AGX51 in the eyes after i.p. dosing; assay type: in vivo, mouse
How it was run: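 Test compound given i.p. at 30 mg/kg. Eyes were dissected at time points over 24 h, extracted, and compound content per eye measured by mass spectrometry.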

[4] = target: T2, Id3 (Mus musculus, UniProt P41133); test: Circular dichroism; assay type: binding
T2 sequence (P41133 1-119): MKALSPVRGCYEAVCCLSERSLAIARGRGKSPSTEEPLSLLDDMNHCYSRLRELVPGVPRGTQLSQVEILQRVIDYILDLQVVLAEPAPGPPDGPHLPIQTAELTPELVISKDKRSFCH

[5] = system: HCT116 cells; test: HCT116 cell viability; assay type: cell-based, human
How it was run: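 MTT viability: cells seeded at 5000/well and left overnight, then exposed to the test compound for 24 h. MTT (5 mg/mL) was added for 4 h, medium removed and formazan dissolved in DMSO. Absorbance was read at 570 nm.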

[6] = system: HUVECs; test: HUVEC cell branching assay on matrigel; assay type: cell-based, human; conditions: 0–40 μM, 18–20 h on matrigel, vs vehicle, p < 0.05
How it was run: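 HUVECs (80,000 per well) in EGM-2 containing the test compound at the indicated concentration were plated on Matrigel pre-solidified for 30 min at 37°C. After 18–20 h, media was removed and wells were fixed in 10% buffered formalin for 15 min. Tubes were imaged by inverted microscope at 10x. Nodes, junctions, meshes and total branching length were scored by Angiogenesis Analyzer, n = 4 per concentration, Wilcoxon test.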

[7] = system: Cyclin D1; test: Western blot for Cyclin D1 in HUVECs; assay type: cell-based, human; conditions: 0–40 μM, 24 h
How it was run: (§1)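 HUVECs treated with 0–40 µM test compound for 24 h. Whole-cell lysates were immunoblotted for the target protein. Infrared band intensities were blank-subtracted and normalised to tubulin.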

[8] = system: E protein binding; test: EMSA on whole cell lysates from HCT116 cells; assay type: cell-based, human; conditions: HCT116, 40 μM, 24 h
[9] = target: T3, E47-ID1 cellular complex (Homo sapiens, UniProt P41134); test: Immunoprecipitation of endogenous ID1 and E47 in HCT116 cells; assay type: cell-based; conditions: HCT116, 60 μM, 1 h
T3 sequence (P41134 1-155): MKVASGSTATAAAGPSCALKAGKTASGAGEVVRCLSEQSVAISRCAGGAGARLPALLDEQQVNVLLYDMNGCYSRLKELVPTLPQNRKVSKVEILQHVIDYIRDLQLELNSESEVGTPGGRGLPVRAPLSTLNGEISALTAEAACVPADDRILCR
How it was run: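 HCT116 cells were exposed for 1 h and lysed in NP40 or RIPA buffer with phosphatase/protease inhibitors, then cleared 15 min at 15,000 rpm, 4°C. Lysates were immunoprecipitated overnight at 4°C with anti-ID1 or anti-E2A plus protein G/A beads, washed four times and eluted in SDS sample buffer. SDS-PAGE/PVDF blots (5% milk in TBS-0.1% Tween20) were probed for ID1 (1:500) or E2A (1:1000), alongside whole-cell lysate blots.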

[10] = target: T4, ID1 (Homo sapiens, UniProt P41134); test: Western blot for ID1 in HUVECs; assay type: cell-based; conditions: 0–40 μM, 24 h
T4 sequence (P41134 1-155): T3 sequence (P41134 1-155)
How it was run: as §1

[11] = system: choroidal neovascularization; test: Laser-induced choroidal neovascularization; assay type: in vivo, mouse
How it was run: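 Female C57BL/6 mice aged 4–6 weeks had laser rupture of Bruch's membrane at three sites per eye. Test compounds (1 or 5 µg) or DMSO were given intravitreally. At day 14, choroidal flat mounts were stained with FITC-Griffonia simplicifolia lectin, and CNV area was measured by fluorescence image analysis by an observer masked to group.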

[12] = Water solubility; assay type: physicochemical
[13] = system: 4T1 cells; test: 4T1 cell-based IC50; conditions: Mus musculus, 4T1, 24 h
How it was run: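 4T1 cells exposed to 0–20 µM test compound for 24 h. Whole-cell lysates were immunoblotted for Id1. Band intensities were read on 700/800 nm infrared channels, blank-subtracted and normalised to tubulin, and IC50 was taken from these blots.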

[14] = system: HCT116 cells; test: HCT116 cell cycle analysis; assay type: cell-based, human; conditions: HCT116, 40 μM, 4-24 hours
How it was run: (§2)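 Cells exposed to test compound or DMSO, then trypsinised, PBS-washed and fixed in 70% ethanol at −20°C. After centrifugation and PBS wash, cells were stained in PI/RNase buffer for 15 min at room temperature. DNA content was analysed by flow cytometry.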

[15] = system: HUVECs; test: HUVEC cell cycle analysis; assay type: cell-based, human; conditions: 20 μM, 24 h
How it was run: as §2

[16] = system: HUVECs; test: HUVEC scratch assay; assay type: cell-based, human; conditions: 0–40 μM, 24 h
How it was run: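 HUVECs grown on 0.1% fibronectin-coated wells to confluence over 24 h. They were then serum-starved for 4 h in endothelial basal medium and scratched with a pipette tip to create a cell-free zone before exposure to the test compound.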

[17] = system: ID1 mRNA; test: qRT-PCR for ID1 in HCT116 cells; assay type: cell-based, human; conditions: HCT116, 40 μM, 24 hours
How it was run: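 ID1 transcript measured by qRT-PCR after treatment, using validated QuantiTect primer sets with GAPDH as reference. Fold change was calculated by the delta-delta CT method.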

[18] = system: ID1, ID2, ID3, and ID4; test: Western blot for ID proteins in HCT116 cells; assay type: cell-based, human; conditions: HCT116, 40 μM, 0-48 hours
[19] = system: Cyclin D1; test: Western blot for Cyclin D1 in HCT116 cells; assay type: cell-based, human; conditions: HCT116, 40 μM, 0-48 hours

With `CCC(=O)N(CCC(c1ccc2c(c1)OCO2)c1ccccc1OC)Cc1ccccc1` (centres unmarked) [AGX51, N-(3-(benzo[d][1,3]dioxol-5-yl)-3-(2-methoxyphenyl)propyl)-N-benzylpropionamide] as the compound, how does the half-life ([1]; male, BALB/c, mouse, serum, ip) read?
The half-life was ~3 h.

And the “mean maximum serum concentration” value ([1]; i.p. 30 mg/kg in 70% DMSO, 30 mg/kg)?
Its value is 1.1 μg/mL and 2.7 μM.

What about the “mean maximum serum concentration” value ([1]; i.p. 50 mg/kg in 70% DMSO, 50 mg/kg) of the same compound?
The value was 1.6 μg/mL and 4 μM.

What about the “mean maximum serum concentration” value ([1]; i.p. 100 mg/kg in 70% DMSO, compared with lower doses) of the same compound?
Its value is “not increased further”.

And the “effect on Id1 secondary structure (CD spectra)” value [2]?
Its value is “significant alteration in the 2° structure of Id1”.

And the half-life ([3]; male, BALB/c, mouse, eye, ip, 30 mg/kg)?
The half-life was 3.7 h.

What about the “maximum concentration in the eye” value ([3]; mice, i.p. 30 mg/kg, after 30 min) of the same compound?
Its value is ~ 4 ng/eye.

And the “effect on Id3 secondary structure (CD)” value [4]?
The value was “small but reproducible effect”.

What about the “cell viability (MTT)” value ([5]; HCT116, 40 μM, 24 hours) of the same compound?
The value was “reduced cell viability”.

What about the IC50 ([5]; Homo sapiens, HCT-116, 24 h) of the same compound?
Its IC50 is 22.3 µM.

What about the “vascular branching (nodes, junctions, meshes, total branching length)” value [6] of the same compound?
The value was “significantly impaired in a dose-dependent manner”.

And the “Cyclin D1 levels” value [7]?
The value was “reduction in Cyclin D1 levels”.

And the “E protein binding in cell lysates” value [8]?
Its value is “small increase in E protein binding”.

And the “levels of co-precipitated E47 / ID1” value [9]?
The value was “markedly reduced the levels of the co-precipitated proteins”.

What about the “concentration at which a significant decrease in ID1 protein levels was observed” value [10] of the same compound?
The value was 10 µM.

And the “area of CNV” value ([11]; intravitreal 5 μg on days 1 and 7, day 14, p < 0.05)?
Its value is “effective at significantly reducing CNV”.

And the “area of CNV” value ([11]; twice-daily i.p. injections ~30 mg/kg (500 μg), 14 days, vs vehicle, p < 0.05)?
The value was “significantly reduced CNV”.

And the “area of CNV” value ([11]; two intravitreal injections of 10 μg 1 week apart, day 14, vs vehicle, p < 0.05)?
The value was “significantly suppressed CNV”.

What about the water solubility [12] of the same compound?
Its water solubility is “water insoluble”.

And the IC50 [13]?
Its IC50 is 26.7 µM.

And the cell cycle effect [14]?
The cell cycle effect was “G0/G1 growth arrest”.

What about the cell cycle effect [15] of the same compound?
Its cell cycle effect is “G0/G1 growth arrest”.

And the “HUVEC migration after scratch” value [16]?
Its value is “significantly impaired HUVEC migration”.

And the “ID1 mRNA levels” value [17]?
Its value is “increase in ID1 mRNA levels”.

And the “ID1, ID2, ID3 and ID4 protein levels” value [18]?
The value was “reduced levels of ID1, ID2, ID3, and ID4”.

What about the “Cyclin D1 levels” value [19] of the same compound?
Its value is “reduction in Cyclin D1 levels”.

— publication PMC6896334 (Cell reports, 2019)
